From PMC5955456 (Virulence, 2018)
No end group written: not given here.

Experiments:
E. coli = assay: Viable count analysis; format: cell-based, Escherichia coli; conditions: GGL27 1 µM, 1 hour at 37°C, normal human citrated plasma; Fig. 3h
In short: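 Mid-exponential E. coli grown in Todd-Hewitt broth and washed. 2 x 10^8 cfu/ml incubated 60 min at 37°C with test peptide in 100% human citrated plasma, or in plasma pretreated 3 h with IdeS (0.2 µg/µl) to remove IgG. Serial dilutions plated on TH agar overnight at 37°C; cfu counted and expressed as % survival, mean ± SD.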

bacteria = conditions: buffer with physiological salt content or plasma; ref [7]; cited from earlier work
[1] = tested on: intrinsic pathway of coagulation; assay: aPTT clotting assay in crocodile plasma; format: biochemical, crocodile (Crocodylus siamensis); conditions: peptide 50 µM in citrated crocodile plasma; n=3; Fig. 4b; words
[2] = tested on: intrinsic pathway of coagulation; assay: aPTT clotting assay in turkey plasma; format: biochemical; conditions: peptide 50 µM in citrated turkey plasma; n=3; Fig. 4c; words

GGLIKTKRKRKKQRVKIAYEEIFVKNM [GGL27]
killing of E. coli (E. coli): ~100%

LL-37: antibacterial peptide (LLGDFFRKSKEKIGKEFKRIVQRIKDFLRNLVPRTES; Antibacterial peptide LL-37; UniProt P49913 134-170, looked up)
killing activity in physiological salt or plasma (bacteria): lose their killing activity

RGIIKIKRKRKKQPEKMVRDEIIIERI [American alligator]
aPTT clotting time [1]: clotting times were prolonged

RRLIRIKKKKKQSLKTVGEEIIRGRIQ [Common turkey]
aPTT clotting time [2]: shortened clotting time
